Results as given in ChEMBL document CHEMBL1821561 (Bioorg Med Chem, 2011).
Structures can show the parent of a compound that is named as a salt.

How the values were obtained:
[1] = target: T1, D(1A) dopamine receptor (Homo sapiens, UniProt P21728); test: Intrinsic activity at human dopamine D1 receptor expressed in HEK293 cells assessed as cAMP accumulation after 15 mins relative to dopamine; type: functional, cell-based
Method in brief: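 HEK293 cells stably expressing hD1 (about 1800 fmol/mg) grown to 90–95% confluency. Medium replaced with 500 µM IBMX in EBSS, then drug added in duplicate for 15 min at 37 °C. Stopped with 3% trichloroacetic acid. cAMP measured by [3H]cAMP competition with bovine adrenal binding protein against a standard curve. Maximal response expressed as percent of 10 µM dopamine.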

[2] = Displacement of [3H]-N-methylspiperone from dopamine D2-like receptor in pig striatal tissue homogenates after 30 mins by scintillation counting; type: tissue-based, Sus scrofa, Striatum
Method in brief: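 Porcine striatal membranes with 0.2 nM [3H]-N-methylspiperone plus 50 nM ketanserin to block 5-HT2A sites. Buffer 50 mM HEPES, 4 mM MgCl2, pH 7.4. Nonspecific binding defined with (+)-butaclamol. Incubated 37 °C for 30 min, then filtered and washed with ice-cold Tris/NaCl.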

[3] = Displacement of [3H]SCH23390 from dopamine D1-like receptor in pig striatal tissue homogenates after 30 mins by scintillation counting; type: tissue-based, Sus scrofa, Striatum
[4] = organism: Sus scrofa; test: Ratio of SKF38393 Ki to compound Ki for dopamine D1-like receptor in pig striatal tissue homogenates; type: tissue-based; settings: Striatum
[5] = target: T1, D(1A) dopamine receptor; test: Agonist activity at human dopamine D1 receptor expressed in HEK293 cells assessed as cAMP accumulation after 15 mins; type: functional, cell-based

T1 sequence (P21728 whole entry): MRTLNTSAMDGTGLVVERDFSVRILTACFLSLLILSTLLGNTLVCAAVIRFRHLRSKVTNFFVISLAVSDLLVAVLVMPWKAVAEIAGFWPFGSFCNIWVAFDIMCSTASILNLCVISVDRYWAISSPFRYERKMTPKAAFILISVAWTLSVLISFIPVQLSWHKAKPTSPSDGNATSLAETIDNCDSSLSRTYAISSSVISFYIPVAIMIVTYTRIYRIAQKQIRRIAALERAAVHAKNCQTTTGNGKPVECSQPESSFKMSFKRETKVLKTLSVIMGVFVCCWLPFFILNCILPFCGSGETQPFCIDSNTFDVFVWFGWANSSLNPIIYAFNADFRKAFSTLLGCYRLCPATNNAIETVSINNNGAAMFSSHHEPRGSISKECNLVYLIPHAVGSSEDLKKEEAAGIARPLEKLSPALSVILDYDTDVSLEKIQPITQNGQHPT

Oc1cc2c(cc1O)[C@H]1c3ccccc3CN[C@@H]1CC2 (racemic) [DIHYDREXIDINE]
Intrinsic activity [1]: 103% | Ki [2]: 320 nM

Oc1cc2c(cc1O)[C@H]1c3ccccc3SC[C@@H]1NCC2 (racemic)
Ki [3]: 92 nM | Intrinsic activity [1]: 21% | Ki [2]: 28000 nM | Ratio Ki [4]: 1.6 | EC50 [5]: 584 nM

CN1CCc2cc(Cl)c(O)cc2[C@@H](c2ccccc2)C1
Ki [3]: 0.64 nM

Oc1cc2c(cc1O)[C@@H]1c3ccccc3CC[C@@H]1NCC2 (racemic)
Ki [3]: 22000 nM | Ki [2]: 88000 nM

Oc1cc2c(cc1O)[C@H]1c3ccccc3OC[C@@H]1NCC2 (racemic)
Ki [3]: 186 nM | Intrinsic activity [1]: 60% | Ki [2]: 44800 nM | EC50 [5]: 570 nM

CN1CCc2cc(Cl)c(O)cc2[C@H]2c3ccccc3CC[C@@H]21 [ECOPIPAM HYDROCHLORIDE]
Ki [3]: 1.3 nM | Ki [2]: 2010 nM

Oc1cc2c(cc1O)[C@@H](c1ccccc1)CNCC2
Ki [3]: 151 nM | Intrinsic activity [1]: 93% | Ki [2]: 2360 nM

Oc1cc2c(cc1O)[C@H]1c3ccccc3CC[C@@H]1NCC2 (racemic)
Ki [3]: 257 nM | Intrinsic activity [1]: 28% | Ki [2]: 8480 nM | EC50 [5]: 438 nM
